Screening data deposited in PubChem by Broad Institute.
Env fusion inh: inhibitors of HIV Env-mediated cell fusion | HeLa-JRFL Env/CEM21 cell fusion, luciferase | hit rate 1.1% among 360,000 | inhibition, % at 12.3 µM;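 active = mean replicate inhibition score of at least 50 and every replicate individually at or above 50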;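 also: 0% = plate neutral controls and 100% = maraviroc near 300 nM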
GSIS activator: GLuc luminescence reporter in INS-1E cells, primary screen for activators of glucose-dependent secretion of insulin; AID 743287; activation, % at 16.6 µM; INS-1E GLuc reporter insulin secretion, 2-3 h; hit rate 0.61% among 370,000;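 active = lowest replicate activation of at least 40%, so every replicate reaches that level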;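 also: 0% = median of neutral control wells and 100% = median of IBMX positive control wells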
FN deposition inh: fibronectin deposition inhibition | AH1F fibroblasts, Alexa488-fibronectin deposition fluorescence, overnight | inhibition, % at 12.6 µM | hit rate 0.086% among 350,000 | AID 743247;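 active = mean inhibition across replicates of 30% or more, regardless of how many single replicates reach that level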;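 also: positive control wells lacked labelled fibronectin entirely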
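Assay system: AH1F fibroblasts assembling fluorescent fibronectin matrix; Amount: 10000 AH1F cells per well; Buffer or medium: DMEM, 2% serum; Probe or stimulus: Alexa488-fibronectin, 24 nM final in well; Doses: single compound dose, delivered by pin transfer; Incubation: 1 h adhesion, overnight exposure; Measured by: fluorescence 485/525 nm; Read-out: fibronectin deposition inhibition.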
ERp5 block: blocks human ERp5 reductase activity on insulin. ERp5 insulin aggregation, absorbance 650 nm, 90 min. inhibition, % at 9.99 µM. hit rate 0.05% among 350,000;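 active = mean replicate inhibition above about 25%, with every replicate also reaching it, limit read from the data, passing the limit was not always enough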
Target sequence (Q15084 whole entry, looked up): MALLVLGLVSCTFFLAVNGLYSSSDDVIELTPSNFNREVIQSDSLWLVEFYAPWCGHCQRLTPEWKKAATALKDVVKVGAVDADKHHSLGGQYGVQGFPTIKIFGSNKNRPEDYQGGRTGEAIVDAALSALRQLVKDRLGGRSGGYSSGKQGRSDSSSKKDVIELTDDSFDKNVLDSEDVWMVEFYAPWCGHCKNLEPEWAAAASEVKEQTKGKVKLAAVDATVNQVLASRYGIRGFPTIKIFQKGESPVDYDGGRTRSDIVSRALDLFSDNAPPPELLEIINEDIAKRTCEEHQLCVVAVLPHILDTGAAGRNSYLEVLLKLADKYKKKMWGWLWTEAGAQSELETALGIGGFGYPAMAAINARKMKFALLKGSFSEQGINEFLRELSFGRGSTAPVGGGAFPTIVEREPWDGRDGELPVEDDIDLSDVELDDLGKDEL
PDI inh: inhibitors of human protein disulfide isomerase; inhibition, % at 10 µM; hit rate 0.052% among 350,000; PDI insulin aggregation turbidity, A650, 90 min; P07237;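 active = mean inhibition across replicates of 30% or more, whatever share of single replicates reach that level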
Active calls of the source: *; . = not tested or not shown; ! = a repeat was not active; [ ] = dose if it differs, or a comment. The list is not random: actives were taken first. Their share in the collection is about 1.4%.

SMILES | Env fusion inh | GSIS activator | FN deposition inh | ERp5 block | PDI inh
COc1ccc2c3c(n(C)c2c1)[C@H](CO)N(C(=O)Cc1ccccn1)CC31CCN(CC2CCCC2)CC1 | . | 3 | 5 | -5 | .
O=C(NN1C(=O)C2C3C=CC(O3)C2C1=O)c1cccc(Br)c1 (stereo not given) | 7 | 78* | -24 | 6 | 1
COc1ccccc1S(=O)(=O)N(C)C[C@H]1Oc2cc(C#CCC(C)C)ccc2S(=O)(=O)N([C@@H](C)CO)C[C@H]1C | 55*[16.7 µM] | 1 | . | 0 | .
C[C@@H]1CCCCO[C@@H](CN(C)C(=O)CCCN(C)C)[C@H](C)CN([C@H](C)CO)C(=O)c2cc(NC(=O)CCC(F)(F)F)ccc2O1 | -6[16.7 µM] | 7 | . | -3 | .
COC(=O)C1=C(C)NC(=O)NC1c1c(O)ccc2ccccc12 (stereo not given) | 1 | 5 | 3 | 3 | 4
CCCCCCCCCCCCCCCC[n+]1cccc2ccccc21 | 74* | 159* | . | 8 | 6
CCC(=O)N1CC2(C1)CN(C(=O)c1ccccn1)[C@H](CO)c1c2c2ccc(OC)cc2n1C | . | 16 | . | 3 | .
CCN(CC)S(=O)(=O)c1ccc(C)c(NC(=O)CSc2ncc(C(F)(F)F)cc2Cl)c1 | 22 | 169* | 3 | . | 13
COc1ccc(C(=O)Nc2ccc(-c3ccc(C)o3)cc2)cc1S(=O)(=O)N1CCOCC1 | 63* | . | -9 | . | 8
Cc1ccc(S(=O)(=O)N(C)C[C@@H]2OCCCC[C@H](C)Oc3ccc(NC(=O)Nc4c(C)noc4C)cc3C(=O)N([C@H](C)CO)C[C@@H]2C)cc1 | -39[16.7 µM] | -16 | 4 | -5 | .
CCOc1ccc(CCNC(=O)COC(=O)/C=C/c2ccccc2OC)cc1OCC | -24 | 47* | 0 | 2 | -2
CCCCOCCCNC(=O)C[C@H]1C[C@@]2(C(=O)OC)C(=C[C@H](C(C)(C)C)O[C@@H]2C)N(Cc2ccc3c(c2)OCO3)C1=O | 74* | . | -2 | 3 | .
COc1ccc2c3c([nH]c2c1)[C@@H](CO)N(C(=O)C1CCCC1)CC31CN(S(C)(=O)=O)C1 | . | -12 | . | -2 | .
C[C@H]1CCCCO[C@@H](CN(C)Cc2ccccc2)[C@@H](C)CN([C@@H](C)CO)C(=O)c2cc(NC(=O)Nc3ccc4c(c3)OCO4)ccc2O1 | 57*[16.7 µM] | -28 | -6 | 2 | .
Oc1ccc(C[C@H]2CNC(=S)N2C[C@H]2CCCN2C[C@H](Cc2ccccc2)N2C[C@H](Cc3ccccc3)N(CC3CCCCC3)C2=S)cc1 | 82* | 0 | 1 | -3 | .
Cc1ccc(S(=O)(=O)N2[C@H](C(C)C)[C@H]3[C@H]4C(=O)N(c5ccccc5)C(=O)[C@H]4CC(=O)[C@H]3[C@@H]2c2ccccc2)cc1 | 59* | 4 | 2 | 1 | .
O=C(Cn1cnc2c(OCc3ccccc3)ncnc21)NCc1ccccc1 | -61 | -5 | 4 | 2 | -1
C[C@H]1CN([C@@H](C)CO)C(=O)c2cc(-c3cccc(F)c3)cnc2O[C@H]1CN(C)Cc1ccncc1 | 9[16.7 µM] | 17 | . | -2 | .
COc1cc2c(cc1OC)/C(=C/C(C)=O)OC2 | -20 | 119* | 5 | -4 | .
CCNc1nc(NC(C)C)nc(N(C)C#N)n1 | 8 | 58* | 12 | -2 | -1
COc1cccc(S(=O)(=O)N(C)C[C@H]2Oc3cc(C#CCC(C)C)ccc3S(=O)(=O)N([C@H](C)CO)C[C@H]2C)c1 | 73*[16.7 µM] | -8 | -6 | 1 | .
C=CCNc1nc(Cl)nc(Nc2ccc(OC)cc2)n1 | -59 | 65* | 9 | . | 2
COc1ccc([C@@H]2[C@@H]3C(=O)N(C(C)(C)C)C(=O)[C@@H]3[C@]3(CC(C)C)C(=O)N(c4cccc(F)c4)C(=O)N23)cc1 | 99* | -24 | -7 | 0 | 0
CCS(=O)(=O)Nc1ccc2c(c1)C(=O)N(C)C[C@@H](OC)[C@H](C)CN(CC1CCCCC1)[C@@H](C)CO2 | . | -1 | 3 | 2 | .
CN(C)CC(=O)N[C@H]1CC[C@@H](CCn2cc(C3CCCCC3)nn2)O[C@@H]1CO | -2[16.7 µM] | 7 | 0 | 2 | .
O=c1cc(-c2ccccc2F)nc(-c2ccccc2F)o1 | 2 | 12 | -6 | 0 | 11
COc1ccc(-c2csc(NC(=O)CCNC(=O)c3ccco3)n2)cc1OC | . | 16 | 15 | 0 | 0
COc1ccc(-c2cccc(-c3cc(=O)oc4cc(OC)cc(OC)c34)c2)cc1 | -29 | -14 | . | 9 | -12
